# ChEMBL document CHEMBL3259795, “Cephalochromin induces G0/G1 cell cycle arrest and apoptosis in A549 human non-small-cell lung cancer cells by inflicting mitochondrial disruption” (J Nat Prod, 2014)
# Calls of active or inactive are those of the source. The calls are words filed in the database; no cut-off is given here.
# Assays:
# A549 [1] = assay: Induction of apoptosis in human A549 cells assessed as loss of mitochondrial membrane potential at 10 to 30 uM after 12 to 24 hrs by flow cytometry analysis; format: functional, cell-based
# Outline: (§1)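 A549 cells treated 12 and 24 h, stained with rhodamine 123 for 30 min at 37 °C; mean fluorescence by FACScan flow cytometry; CCCP (50 μM) used as depolarising control; mean ± SEM of three independent determinations.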
# A549 [2] = assay: Cytotoxicity against human A549 cells after 48 hrs by MTT assay; format: functional, cell-based
# Outline: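 Viability of A549 cells measured by mitochondrial MTT reduction after 24 and 48 h incubation with indicated concentrations; IC50 at 48 h; mean ± SEM of three determinations, each in triplicate.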
# A549 [3] = assay: Induction of apoptosis in human A549 cells assessed as induction of ROS production after 12 hrs using DCF-DA staining by flow cytometry analysis; format: functional, cell-based
# Outline: (§2)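 Intracellular ROS in A549 cells after 12 h at 1, 3, 10, 30 μM, with 5 mM H2O2 as reference, measured by flow cytometry with DCF-DA probe; fold fluorescence over vehicle control; mean ± SEM, three independent determinations.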
# [4] = Cytotoxicity against human HuH7 cells after 48 hrs by SRB assay; settings: Huh-7, 48 h
# A549 [5] = assay: Induction of apoptosis in human A549 cells assessed as induction of ROS production at 5 mM after 12 hrs using DCF-DA staining by flow cytometry analysis relative to control; format: functional; outline: as §2
# A549 [6] = assay: Induction of apoptosis in human A549 cells assessed as increase in expression of LC3-II at 10 uM by Western blot analysis; format: functional, cell-based; settings: TDE = time-dependent effect
# Outline: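 A549 cells with or without 10 μM for 6, 12, 24, 36 h; LC3 detected by Western blot with ECL; LC3 II band quantified by image analysis; three independent experiments.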
# A549 [7] = assay: Induction of apoptosis in human A549 cells assessed as induction of ROS production at 3 uM after 12 hrs using DCF-DA staining by flow cytometry analysis relative to control; format: functional; outline: as §2
# A549 [8] = assay: Induction of apoptosis in human A549 cells assessed as reduction of survivin expression at 10 uM by Western blot analysis; format: functional, cell-based; settings: TDE = time-dependent effect
# Outline: (§3)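 A549 cells given 10 μM for 6, 12, 24, 36 h; lysates blotted (40 μg protein, SDS-PAGE, PVDF) for caspase-3/-8/-9, PARP, survivin, Bad, Bcl-xL; ECL detection; survivin bands quantified densitometrically; three independent experiments.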
# A549 [9] = assay: Cell cycle arrest in human A549 cells assessed as accumulation at G2/M phase at 10 uM after 36 hrs using propidium iodide staining by flow cytometry analysis (reference value: 35.8 +/- 1.8%); format: functional
# A549 [10] = assay: Induction of apoptosis in human A549 cells assessed as DNA level at 3 to 30 uM using propidium iodide staining by flow cytometry analysis; format: functional, cell-based; settings: TDE = time-dependent effect
# Outline: (§4)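 A549 cells treated at 3, 10 or 30 μM for 24, 36 or 48 h, fixed, stained with propidium iodide; hypodiploid apoptotic fraction counted by FACScan flow cytometry; mean ± SEM of three determinations versus vehicle control.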
# A549 [11] = assay: Induction of apoptosis in human A549 cells assessed as hypodiploid DNA content at 10 to 20 uM after 48 hrs by flow cytometry analysis in presence of Z-VAD-fmk; format: functional, cell-based
# Outline: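 Cells preincubated 2 h with or without 50 μM Z-VAD-fmk, then exposed to indicated concentrations for 48 h; hypodiploid DNA content read by flow cytometry; mean ± SEM of three independent determinations.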
# A549 [12] = assay: Induction of apoptosis in human A549 cells assessed as proteolytic cleavage of inactive procaspase-8, 9, and 3 into active caspase-8, 9, and 3 at 10 uM by Western blot analysis; format: functional, cell-based; settings: TDE = time-dependent effect; outline: as §3
# A549 [13] = assay: Cell cycle arrest in human A549 cells assessed as accumulation at G0/G1 phase at 10 uM after 36 hrs using propidium iodide staining by flow cytometry analysis (reference value: 53.1 +/- 1.2%); format: functional
# A549 [14] = assay: Induction of apoptosis in human A549 cells assessed as downregulation of cyclin D1, cyclin E, Cdk 2, and Cdk 4 protein levels at 10 uM after 6 to 36 hrs by Western blot analysis; format: functional, cell-based
# Outline: (§5)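 A549 lysates after 10 μM for 6, 12, 24, 36 h, or 1, 3, 10 μM for 24 h; 40 μg protein on 8–12% SDS gels, PVDF transfer, primary antibodies 1 h at room temperature, ECL detection; three independent experiments.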
# A549 [15] = assay: Induction of apoptosis in human A549 cells assessed as loss of mitochondrial membrane potential at 50 uM after 12 to 24 hrs by flow cytometry analysis; format: functional, cell-based; outline: as §1
# A549 [16] = assay: Cell cycle arrest in human A549 cells assessed as accumulation at S phase at 10 uM after 24 hrs using propidium iodide staining by flow cytometry analysis (reference value: 12 +/- 1.4%); format: functional
# A549 [17] = assay: Cell cycle arrest in human A549 cells assessed as accumulation at S phase at 10 uM after 36 hrs using propidium iodide staining by flow cytometry analysis (reference value: 9.6 +/- 0.9%); format: functional
# Caco-2 = assay: Cytotoxicity against human Caco2 cells after 48 hrs by SRB assay; settings: Caco-2, 48 h
# A549 [18] = assay: Cell cycle arrest in human A549 cells assessed as accumulation at G2/M phase at 10 uM after 48 hrs using propidium iodide staining by flow cytometry analysis (reference value: 31.9 +/- 1.4%); format: functional
# A549 [19] = assay: Cell cycle arrest in human A549 cells assessed as accumulation at G0/G1 phase at 10 uM after 48 hrs using propidium iodide staining by flow cytometry analysis (reference value: 57.3 +/- 0.9%); format: functional
# A549 [20] = assay: Cell cycle arrest in human A549 cells assessed as accumulation at sub-G1 phase at 10 uM after 36 hrs using propidium iodide staining by flow cytometry analysis (reference value: 1.7 +/- 0.4%); format: functional
# A549 [21] = assay: Cytotoxicity against human A549 cells after 48 hrs by SRB assay; format: functional, cell-based
# Outline: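 A549 cells exposed to a range of concentrations for 48 h, fixed and stained with sulforhodamine B to measure cell number; IC50 from three independent determinations, mean ± SEM.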
# A549 [22] = assay: Induction of apoptosis in human A549 cells assessed as induction of ROS production at 10 uM after 12 hrs using DCF-DA staining by flow cytometry analysis relative to control; format: functional; outline: as §2
# A549 [23] = assay: Cell cycle arrest in human A549 cells assessed as accumulation at G0/G1 phase at 10 uM after 24 hrs using propidium iodide staining by flow cytometry analysis (reference value: 51 +/- 1.1%); format: functional
# A549 [24] = assay: Cell cycle arrest in human A549 cells assessed as accumulation at G2/M phase at 10 uM after 24 hrs using propidium iodide staining by flow cytometry analysis (reference value: 35.2 +/- 2.3%); format: functional
# A549 [25] = assay: Induction of apoptosis in human A549 cells assessed as induction of ROS production at 30 uM after 12 hrs using DCF-DA staining by flow cytometry analysis relative to control; format: functional; outline: as §2
# A549 [26] = assay: Induction of apoptosis in human A549 cells assessed as DNA level after 24 to 48 hrs using propidium iodide staining by flow cytometry analysis; format: functional, cell-based; outline: as §4
# A549 [27] = assay: Induction of apoptosis in human A549 cells assessed as reduction of Bad proteins expression at 10 uM after 6 to 36 hrs by Western blot analysis; format: functional, cell-based; outline: as §3
# A549 [28] = assay: Induction of apoptosis in human A549 cells assessed as induction of ROS production at 10 uM using DCF-DA staining by flow cytometry analysis relative to control; format: functional, cell-based; settings: TDE = time-dependent effect
# Outline: (§6)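 Cells pretreated 1 h with or without 1 mM Tiron, then 10 μM for 1, 3 or 5 h; intracellular ROS read by DCF-DA flow cytometry; mean ± SEM of three independent determinations versus vehicle.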
# [29] = Cytotoxicity against human HT1080 cells after 48 hrs by SRB assay; settings: HT-1080, 48 h
# A549 [30] = assay: Induction of apoptosis in human A549 cells assessed as reduction of Bcl-xL expression at 10 uM after 6 to 36 hrs by Western blot analysis; format: functional, cell-based; outline: as §3
# A549 [31] = assay: Induction of apoptosis in human A549 cells assessed as downregulation of cyclin D1, cyclin E, Cdk 2, and Cdk 4 protein levels after 24 hrs by Western blot analysis; format: functional, cell-based; outline: as §5
# A549 [32] = assay: Cell cycle arrest in human A549 cells assessed as accumulation at S phase at 10 uM after 48 hrs using propidium iodide staining by flow cytometry analysis (reference value: 9.5 +/- 0.7%); format: functional
# A549 [33] = assay: Induction of apoptosis in human A549 cells assessed as induction of ROS production at 1 uM after 12 hrs using DCF-DA staining by flow cytometry analysis relative to control; format: functional; outline: as §2
# [34] = Cytotoxicity against human Hep3B cells after 48 hrs by SRB assay
# A549 [35] = assay: Cell cycle arrest in human A549 cells assessed as accumulation at sub-G1 phase at 10 uM after 48 hrs using propidium iodide staining by flow cytometry analysis (reference value: 1.5 +/- 0.1%); format: functional
# A549 [36] = assay: Cell cycle arrest in human A549 cells assessed as accumulation at sub-G1 phase at 10 uM after 24 hrs using propidium iodide staining by flow cytometry analysis (reference value: 2 +/- 0.3%); format: functional
# A549 [37] = assay: Induction of apoptosis in human A549 cells assessed as induction of ROS production at 10 uM after 5 hrs using DCF-DA staining by flow cytometry analysis in presence of Tiron; format: functional, cell-based; outline: as §6
# SW1353 = assay: Cytotoxicity against human SW1353 cells after 48 hrs by SRB assay; settings: SW1353, 48 h
# A549 [38] = assay: Induction of apoptosis in human A549 cells assessed as induction of cleaved PARP protein expression at 10 uM after 26 to 36 hrs by Western blot analysis; format: functional, cell-based; settings: in the assay text read “24 to 36 hrs” for “26 to 36 hrs”; outline: as §3
structure (smiles),measurement,setting,value
CC1CC(=O)c2c(cc3c(-c4c(O)cc(O)c5c(O)c6c(cc45)OC(C)CC6=O)c(O)cc(O)c3c2O)O1 (configuration not stated) [CEPHALOCHROMIN],Activity,A549 [1],Active
same,Activity,A549 [2],Dose-dependent effect
same,IC50,"A549 [2]; A549, 48 h",5.22 µM
same,Activity,A549 [3],Dose-dependent effect
same,IC50,[4],4.64 µM
same,fold change (FC),A549 [5],7.2
same,Activity,A549 [6],tde
same,fold change (FC),A549 [7],1.89
same,Activity,A549 [8],tde
same,Activity,A549 [9],32.3%
same,Activity,A549 [10],tde
same,Activity,A549 [11],inactive
same,Activity,A549 [12],tde
same,Activity,A549 [13],53.7%
same,Activity,A549 [14],Active
same,Activity,A549 [15],Active
same,Activity,A549 [16],3.9%
same,Activity,A549 [17],4.2%
same,IC50,Caco-2,12.4 µM
same,Activity,A549 [18],27.9%
same,Activity,A549 [19],52.1%
same,Activity,A549 [20],9.8%
same,Activity,A549 [21],Dose-dependent effect
same,IC50,"A549 [21]; A549, 48 h",2.72 µM
same,fold change (FC),A549 [22],2.87
same,Activity,A549 [23],59.6%
same,Activity,A549 [24],32.7%
same,fold change (FC),A549 [25],4.65
same,Activity,A549 [26],Dose-dependent effect
same,Activity,A549 [27],inactive
same,Activity,A549 [28],tde
same,IC50,[29],4.98 µM
same,Activity,A549 [30],Active
same,Activity,A549 [31],Dose-dependent effect
same,Activity,A549 [32],4.4%
same,fold change (FC),A549 [33],1.24
same,IC50,[34],14.3 µM
same,Activity,A549 [35],15.5%
same,Activity,A549 [36],3.8%
same,Activity,A549 [37],inactive
same,IC50,SW1353,3.54 µM
same,Activity,A549 [38],Active
